The results in this text go back to ChEMBL document CHEMBL1153510, “Fascaplysin-inspired diindolyls as selective inhibitors of CDK4/cyclin D1” (Bioorg Med Chem, 2009).

Molecules are shown by their SMILES.

For orientation: IC50 means the concentration that gives 50% inhibition.

The target of experiment [1] is Cyclin-dependent kinase 4/cyclin D1 (Homo sapiens, UniProt P11802). Kind of experiment: (§1) Inhibition of human CDK4/ Cyclin D1 catalytic subunit expressed in Sf9 insect cells assessed as GST-RB152 fusion protein phosphorylation-associated depletion in ATP level by luminescence assay. The procedure, abridged:
(§2)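 Human GST-cyclin D1 co-expressed with CDK4 in Sf-9 cells, purified on glutathione-agarose, eluted and dialysed. Substrate GST-RB152, expressed in E. coli BL21(DE3)pLysS with 4 mM IPTG induction for 4 h at 37 °C. Reaction: 2 µg GST-RB152 and 6 µM ATP in 50 µL Tris pH 7.5/MgCl2/BSA buffer with phosphatase inhibitors and DTT. Started with 200 ng enzyme, 30 min at 30 °C. Read-out Kinase-Glo luminescence of ATP depletion, giving IC50.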

Experiment [2] concerns the target Cyclin-dependent kinase 2 (Homo sapiens, UniProt P24941). Kind of experiment: Inhibition of human CDK2/ Cyclin A catalytic subunit expressed in Sf9 insect cells assessed as histone H1 phosphorylation-associated depletion in ATP level by luminescence assay. The gist of the method:
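Human GST-cyclin A co-expressed with CDK2 in Sf-9 cells, captured on glutathione-agarose, eluted with reduced glutathione, then dialysed. Reaction volume 50 µL in kinase buffer (40 mM Tris pH 7.5, 20 mM MgCl2, 0.1 mg/ml BSA) with 3 µg histone H1 and 6 µM ATP. Also contains 10 mM β-glycerophosphate, 0.1 mM NaF, 0.1 mM orthovanadate and 1 mM DTT. Started with 200 ng enzyme, run 30 min at 30 °C. Remaining ATP read by Kinase-Glo luminescence; IC50 derived from ATP depletion. Compounds from 10 mM DMSO stocks, serially diluted in kinase buffer.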

Experiment [3] deals with Cyclin-dependent kinase 4/cyclin D1 (Homo sapiens, UniProt P11802+P24385). The experiment is described as §1. Particulars: sf9. The gist of the method: as §2
Sequence of Cyclin-dependent kinase 4/cyclin D1 (Homo sapiens, UniProt P11802+P24385) (P11802 whole entry): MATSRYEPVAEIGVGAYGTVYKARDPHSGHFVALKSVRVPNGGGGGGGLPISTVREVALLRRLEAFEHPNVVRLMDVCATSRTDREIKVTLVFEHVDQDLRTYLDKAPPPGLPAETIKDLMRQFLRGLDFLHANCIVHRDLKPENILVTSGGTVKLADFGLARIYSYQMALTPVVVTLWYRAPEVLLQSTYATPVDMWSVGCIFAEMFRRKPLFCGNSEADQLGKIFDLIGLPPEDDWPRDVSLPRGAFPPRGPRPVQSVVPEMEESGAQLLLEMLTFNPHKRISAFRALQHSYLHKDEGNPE
Sequence of Cyclin-dependent kinase 4/cyclin D1 (Homo sapiens, UniProt P11802+P24385) (P24385 whole entry): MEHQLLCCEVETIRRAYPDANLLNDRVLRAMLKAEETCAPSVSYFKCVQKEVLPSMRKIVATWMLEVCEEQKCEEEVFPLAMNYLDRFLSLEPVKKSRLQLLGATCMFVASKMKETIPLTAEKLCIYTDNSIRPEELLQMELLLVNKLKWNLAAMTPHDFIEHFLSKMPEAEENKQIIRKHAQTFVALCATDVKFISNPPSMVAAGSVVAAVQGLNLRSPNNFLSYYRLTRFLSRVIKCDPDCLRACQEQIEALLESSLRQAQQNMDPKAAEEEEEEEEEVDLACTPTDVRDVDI

Sequence of Cyclin-dependent kinase 4/cyclin D1 (Homo sapiens, UniProt P11802) (P11802 whole entry, the tested form may be a part): as the sequence (P11802 whole entry) above
Sequence of Cyclin-dependent kinase 4/cyclin D1 (Homo sapiens, UniProt P11802) (P24385 whole entry, further chain, the tested form may be a part): as the sequence (P24385 whole entry) above

`O=C(C(=O)N1CCc2cc(F)ccc21)c1c[nH]c2ccccc12`: the figures for the IC50 in experiment [1] and in experiment [2] (read-out: IC50) were 136 µM and 790 µM, respectively.

With `Clc1ccc2c(ccn2CCc2c[nH]c3ccc(Cl)cc23)c1`, the IC50 came to 38 µM in experiment [1] and 862 µM in experiment [2] (read-out: IC50).

Take `c1ccc2c(c1)CCN2CCCN1CCc2ccccc21`: the IC50 entry in experiment [3] and in experiment [2] (sf9) was “ND(Insoluble)” in each case.

On to `c1ccc2c(c1)CCN2CCCCCCN1CCc2ccccc21`, for which the IC50 result in experiment [3] and in experiment [2] (sf9) was “ND(Insoluble)” in each case.

Take `c1ccc2c(c1)ccn2CCn1ccc2ccccc21`: the half-maximal inhibitory concentration (IC50) was found to be 37 µM in experiment [1] and 940 µM in experiment [2] (read-out: IC50).

Turning to `c1ccc2c(c1)ccn2CCCCCCn1ccc2ccccc21`, the half-maximal inhibitory concentration (IC50) was 106 µM in experiment [1] and 1210 µM in experiment [2] (read-out: IC50).

As to `O=C(C(=O)N1CCc2ccccc21)c1c[nH]c2ccc(F)cc12`, the figures for the IC50 in experiment [1] and in experiment [2] (read-out: IC50) were 116 µM and 1160 µM, respectively.

With `O=C(C(=O)N1CCc2ccccc21)c1c[nH]c2ccc(Cl)cc12`, the figures for the IC50 in experiment [1] and in experiment [2] (read-out: IC50) were 96 µM and 985 µM, respectively.

Turning to `O=C(C(=O)N1CCc2cc(Cl)ccc21)c1c[nH]c2ccc(Cl)cc12`, the 50% inhibitory concentration (IC50) in experiment [1] came out at 43.5 µM; in experiment [2] (read-out: IC50) it was 915 µM.

As to `c1ccc2c(c1)ccn2CCc1c[nH]c2ccccc12`, the IC50 in experiment [1] and in experiment [2] (read-out: IC50) was > 500 µM each time.

For `Cc1ccc2c(ccn2CCc2c[nH]c3ccccc23)c1`, the IC50 in experiment [1] turned out to be 130 µM; in experiment [2] (read-out: IC50), 500 µM.

Consider `O=C(C(=O)N1CCc2ccccc21)c1c[nH]c2ccccc12`, for which the IC50 in experiment [1] was determined as 122 µM; in experiment [2] (read-out: IC50) it was 760 µM.

For the compound `Clc1ccc2c(ccn2CCc2c[nH]c3ccccc23)c1`, the figures for the half-inhibitory concentration (IC50) in experiment [1] and in experiment [2] (read-out: IC50) were 140 µM and 430 µM, respectively.

Consider `c1ccc2c(c1)CCN2CCN1CCc2ccccc21`, for which the values for the 50% inhibitory concentration (IC50) in experiment [1] and in experiment [2] (read-out: IC50) were 66 µM and 1230 µM, respectively.

`Fc1ccc2[nH]cc(CCn3ccc4ccccc43)c2c1`: the concentration for half-maximal inhibition (IC50) in experiment [1] was found to be 50 µM; in experiment [2] (read-out: IC50) it was 200 µM.

`c1ccc2c(c1)ccn2CCCn1ccc2ccccc21`: the values for the half-inhibitory concentration (IC50) in experiment [1] and in experiment [2] (read-out: IC50) were 38 µM and 1070 µM, respectively.

Consider `Fc1ccc2c(ccn2CCc2c[nH]c3ccccc23)c1`, for which the concentration for half-maximal inhibition (IC50) in experiment [1] is 95 µM; in experiment [2] (read-out: IC50) it was > 500 µM.

On to `O=C(C(=O)N1CCc2cc(Cl)ccc21)c1c[nH]c2ccccc12`, for which the results for the half-inhibitory concentration (IC50) in experiment [1] and in experiment [2] (read-out: IC50) were 69.5 µM and 1030 µM, respectively.

On to `c1ccc2c(c1)ccn2CCCCn1ccc2ccccc21`, for which the IC50 is 45 µM in experiment [1] and 1030 µM in experiment [2] (read-out: IC50).

For `O=C(C(=O)N1CCc2cc(F)ccc21)c1c[nH]c2ccc(F)cc12`, the values for the IC50 in experiment [1] and in experiment [2] (read-out: IC50) were 48 µM and 816 µM, respectively.

Consider `Cc1ccc2c(c1)CCN2C(=O)C(=O)c1c[nH]c2ccc(C)cc12`, for which the IC50 was determined as 38 µM in experiment [1] and 710 µM in experiment [2] (read-out: IC50).

Regarding `Cc1ccc2c(ccn2CCc2c[nH]c3ccc(C)cc23)c1`, the half-inhibitory concentration (IC50) in experiment [1] was determined as 44 µM; in experiment [2] (read-out: IC50), 960 µM.

Take `c1ccc2c(c1)ccn2CCCCCn1ccc2ccccc21`: the IC50 turned out to be 52 µM in experiment [1] and 950 µM in experiment [2] (read-out: IC50).

As to `Cc1ccc2c(c1)CCN2C(=O)C(=O)c1c[nH]c2ccccc12`, the IC50 in experiment [1] was determined as 54 µM; in experiment [2] (read-out: IC50) it was 910 µM.

As to `Cc1ccc2[nH]cc(C(=O)C(=O)N3CCc4ccccc43)c2c1`, the IC50 worked out at 41.5 µM in experiment [1] and 951 µM in experiment [2] (read-out: IC50).

`Clc1ccc2[nH]cc(CCn3ccc4ccccc43)c2c1`: the IC50 in experiment [1] and in experiment [2] (read-out: IC50) was > 500 µM each time.

Consider `c1ccc2c(c1)CCN2CCCCN1CCc2ccccc21`, for which the IC50 result in experiment [3] and in experiment [2] (sf9) was “ND(Insoluble)” in each case.

As for `Fc1ccc2c(ccn2CCc2c[nH]c3ccc(F)cc23)c1`, the half-inhibitory concentration (IC50) in experiment [1] was 73 µM; in experiment [2] (read-out: IC50), 895 µM.

As to `c1ccc2c(c1)CCN2CCCCCN1CCc2ccccc21`, the IC50 result in experiment [3] and in experiment [2] (sf9) was “ND(Insoluble)” throughout.

On to `Cc1ccc2[nH]cc(CCn3ccc4ccccc43)c2c1`, for which the IC50 in experiment [1] stood at 150 µM; in experiment [2] (read-out: IC50), 400 µM.
